Measurements taken from ChEMBL document CHEMBL1137992, “Long hydrocarbon chain keto diols and diacids that favorably alter lipid disorders in vivo” (J Med Chem, 2004).

What was measured:
Assay type in all cases: functional
[1] = tested on: Rattus norvegicus; assay: Amount of non-HDL-cholesterol in obese Zucker rats at pre-treatment at a dose of 30 mg/kg/day
In short: (§1)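 Female obese Zucker fatty rats [Crl:(Zuc)-faBR], 10–12 weeks old (400–500 g), on chow. Compound in 20% EtOH/80% PEG-200 (v/v) given by daily oral gavage. After a 6-h fast, serum was taken before dosing and at 7 days (orbital plexus), and at 14 days (cardiac puncture). Lipoprotein cholesterol came from Superose 6HR gel-filtration profiles × serum total cholesterol. Mean ± SEM.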

[2] = tested on: Rattus norvegicus; assay: Amount of insulin in obese Zucker rats after 2 weeks of treatment at a dose of 10 mg/kg/day
In short: (§2)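 Female obese Zucker rats [Crl:(Zuc)-faBR], 400–500 g, given daily oral gavage in 20% EtOH/80% PEG-200 for up to 14 days. After a 6-h fast, serum was collected pretreatment and at day 7 (orbital bleed) and day 14 (cardiac puncture) and stored at -80 °C. Insulin was measured by ELISA. Values are mean ± SEM.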

[3] = tested on: Rattus norvegicus; assay: Amount of glucose in obese Zucker rats after 2 weeks of treatment at a dose of 100 mg/kg/day
In short: (§3)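 Female Zucker fatty rats [Crl:(Zuc)-faBR], 10–12 weeks old (400–500 g), gavaged daily with vehicle (20% EtOH/80% PEG-200, 0.25% of body weight) or compound. After a 6-h fast, blood glucose was read by glucometer from tail-prick blood of unanesthetized rats before dosing and after 1 and 2 weeks. Values are mean ± SEM.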

[4] = tested on: Rattus norvegicus; assay: Amount of insulin in obese Zucker rats at pre-treatment at a dose of 10 mg/kg/day; in short: as §2
[5] = tested on: Rattus norvegicus; assay: Amount of insulin in obese Zucker rats at pre-treatment at a dose of 100 mg/kg/day; in short: as §2
[6] = tested on: Rattus norvegicus; assay: Amount of triglycerides in obese Zucker rats after 1 week of treatment at a dose of 30 mg/kg/day
In short: (§4)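 Female Zucker fatty rats [Crl:(Zuc)-faBR], 10–12 weeks old (400–500 g), dosed once daily by oral gavage in 20% EtOH/80% PEG-200 for up to 14 days. After a 6-h fast, serum was taken pre-dose, at day 7 (orbital venous plexus, O2/CO2 anaesthesia) and at day 14 (cardiac puncture), stored at −80 °C, and assayed on a Hitachi 912 automatic analyzer. Mean ± SEM.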

[7] = tested on: Rattus norvegicus; assay: Amount of triglycerides in obese Zucker rats after 2 weeks of treatment at a dose of 3 mg/kg/day; in short: as §4
[8] = tested on: Rattus norvegicus; assay: Amount of nonesterified fatty acids in obese Zucker rats at pre-treatment at a dose of 3 mg/kg/day; in short: as §4
[9] = tested on: Rattus norvegicus; assay: Amount of HDL-cholesterol in obese Zucker rats after 1 week of treatment at a dose of 100 mg/kg/day
In short: (§5)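 Female Zucker fatty rats [Crl:(Zuc)-faBR], 10–12 weeks old (400–500 g), dosed once daily by oral gavage in 20% EtOH/80% PEG-200 (dose volume 0.25% of body weight). Rats were fasted 6 h and bled before dosing and at day 7 (orbital plexus), and at day 14 (cardiac puncture). Serum cholesterol fractions came from Superose 6 gel-filtration lipoprotein profiles (% peak area × serum total cholesterol). Values are mean ± SEM.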

[10] = tested on: Rattus norvegicus; assay: Amount of HDL-cholesterol in obese Zucker rats after 2 weeks of treatment at a dose of 30 mg/kg/day; in short: as §5
[11] = tested on: Rattus norvegicus; assay: Amount of nonesterified fatty acids in obese Zucker rats at pre-treatment at a dose of 10 mg/kg/day; in short: as §4
[12] = tested on: Rattus norvegicus; assay: Amount of nonesterified fatty acids in obese Zucker rats at pre-treatment at a dose of 30 mg/kg/day; in short: as §4
[13] = tested on: Rattus norvegicus; assay: Amount of non-HDL-cholesterol in obese Zucker rats after 1 week of treatment at a dose of 10 mg/kg/day; in short: as §5
[14] = tested on: Rattus norvegicus; assay: Amount of non-HDL-cholesterol in obese Zucker rats after 2 weeks of treatment at a dose of 0 mg/kg/day; in short: as §5
[15] = tested on: Rattus norvegicus; assay: Amount of non-HDL-cholesterol in obese Zucker rats after 2 weeks of treatment at a dose of 30 mg/kg/day; in short: as §1
[16] = tested on: Rattus norvegicus; assay: Percent decrease in triglycerides in obese Zucker rats after 1 week of treatment at a dose of 30 mg/kg/day; set-up: scale not given: the % may be the effect or the level left
In short: (§6)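 Female Zucker fatty rats [Crl:(Zuc)-faBR], 10–12 weeks, 400–500 g, acclimated 7 days on chow. Compound or vehicle (20% EtOH/80% PEG-200) given by daily oral gavage for 2 weeks, 0–100 mg/kg/day. After a 6 h fast, blood was taken before dosing, at 1 wk and at 2 wk. Serum lipids, NEFA and insulin (ELISA) were measured; glucose by glucometer. HDL/non-HDL-C came from Superose 6 gel-filtration profiles. Values are % change from pretreatment, mean ± SEM.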

[17] = tested on: Rattus norvegicus; assay: Percent increase in HDL-cholesterol in obese Zucker rats after 2 weeks of treatment at a dose of 30 mg/kg/day; in short: as §6
[18] = tested on: Rattus norvegicus; assay: Amount of nonesterified fatty acids in obese Zucker rats after 1 week of treatment at a dose of 30 mg/kg/day; in short: as §4
[19] = tested on: Rattus norvegicus; assay: Amount of nonesterified fatty acids in obese Zucker rats after 2 weeks of treatment at a dose of 0 mg/kg/day; in short: as §4
[20] = tested on: Rattus norvegicus; assay: Amount of HDL-cholesterol in obese Zucker rats after 1 week of treatment at a dose of 0 mg/kg/day; in short: as §5
[21] = tested on: Rattus norvegicus; assay: Amount of HDL-cholesterol in obese Zucker rats after 1 week of treatment at a dose of 3 mg/kg/day; in short: as §5
[22] = tested on: Rattus norvegicus; assay: Amount of triglycerides in obese Zucker rats after 2 weeks of treatment at a dose of 10 mg/kg/day; in short: as §4
[23] = tested on: Rattus norvegicus; assay: Amount of HDL-cholesterol in obese Zucker rats at pre-treatment at a dose of 10 mg/kg/day; in short: as §5
[24] = tested on: Rattus norvegicus; assay: Amount of HDL-cholesterol in obese Zucker rats at pre-treatment at a dose of 30 mg/kg/day; in short: as §5
[25] = tested on: Rattus norvegicus; assay: Amount of glucose in obese Zucker rats after 1 week of treatment at a dose of 0 mg/kg/day; in short: as §3
[26] = tested on: Rattus norvegicus; assay: Amount of glucose in obese Zucker rats after 1 week of treatment at a dose of 3 mg/kg/day; in short: as §3
[27] = tested on: Rattus norvegicus; assay: Amount of insulin in obese Zucker rats after 1 week of treatment at a dose of 0 mg/kg/day; in short: as §2
[28] = tested on: Rattus norvegicus; assay: Amount of HDL-cholesterol in obese Zucker rats at pre-treatment at a dose of 100 mg/kg/day; in short: as §5
[29] = tested on: Rattus norvegicus; assay: Amount of glucose in obese Zucker rats after 2 weeks of treatment at a dose of 30 mg/kg/day; in short: as §3
[30] = tested on: Rattus norvegicus; assay: Amount of glucose in obese Zucker rats at pre-treatment at a dose of 0 mg/kg/day; in short: as §3
[31] = tested on: Rattus norvegicus; assay: Amount of non-HDL-cholesterol in obese Zucker rats after 2 weeks of treatment at a dose of 100 mg/kg/day; in short: as §5

SMILES | Activity [1] | Activity [2] | Activity [3] | Activity [4] | Activity [5] | Activity [6] | Activity [7] | Activity [8] | Activity [9] | Activity [10] | Activity [11] | Activity [12] | Activity [13] | Activity [14] | Activity [15] | Activity [16] | Activity [17] | Activity [18] | Activity [19] | Activity [20] | further results
CC(C)(CO)CCCCC(=O)CCCCC(C)(C)CO | 30 mg/dL | 7.8 ng/mL | 118 mg/dL | 8.4 ng/mL | 9.6 ng/mL | 726 mg/dL | 781 mg/dL | 1.1 mg/dL | 78 mg/dL | 61 mg/dL | 1.2 mg/dL | 1.4 mg/dL | 21 mg/dL | 30 mg/dL | 38 mg/dL | -27% | 42% | 1.1 mg/dL | 1.6 mg/dL | 39 mg/dL | Activity [21]: 43 mg/dL; Activity [22]: 730 mg/dL; Activity [23]: 46 mg/dL; Activity [24]: 43 mg/dL; Activity [25]: 118 mg/dL; Activity [26]: 106 mg/dL; Activity [27]: 8.7 ng/mL; Activity [28]: 45 mg/dL; Activity [29]: 120 mg/dL; Activity [30]: 125 mg/dL; Activity [31]: 32 mg/dL
CC(C)(CCCCC(=O)CCCCC(C)(C)C(=O)O)C(=O)O | 48 mg/dL | 8.9 ng/mL | 122 mg/dL | 10.6 ng/mL | 8.1 ng/mL | 826 mg/dL | 857 mg/dL | 1.5 mg/dL | 66 mg/dL | 50 mg/dL | 1.6 mg/dL | 1.4 mg/dL | 26 mg/dL | 29 mg/dL | 43 mg/dL | -33% | 47% | 1 mg/dL | 1.4 mg/dL | 39 mg/dL | Activity [21]: 36 mg/dL; Activity [22]: 814 mg/dL; Activity [23]: 37 mg/dL; Activity [24]: 34 mg/dL; Activity [25]: 124 mg/dL; Activity [26]: 99 mg/dL; Activity [27]: 8.4 ng/mL; Activity [28]: 38 mg/dL; Activity [29]: 118 mg/dL; Activity [30]: 134 mg/dL; Activity [31]: 22 mg/dL
CC(C)(CCCCCC(=O)CCCCCC(C)(C)C(=O)O)C(=O)O | 27 mg/dL | 9.1 ng/mL | 105 mg/dL | 9.9 ng/mL | 11.9 ng/mL | 213 mg/dL | 833 mg/dL | 1.3 mg/dL | 100 mg/dL | 208 mg/dL | 1.2 mg/dL | 1.3 mg/dL | 22 mg/dL | 28 mg/dL | 30 mg/dL | -78% | 235% | 0.88 mg/dL | 1.3 mg/dL | 66 mg/dL | Activity [21]: 75 mg/dL; Activity [22]: 865 mg/dL; Activity [23]: 86 mg/dL; Activity [24]: 62 mg/dL; Activity [25]: 123 mg/dL; Activity [26]: 117 mg/dL; Activity [27]: 10.1 ng/mL; Activity [28]: 66 mg/dL; Activity [29]: 130 mg/dL; Activity [30]: 129 mg/dL; Activity [31]: 3 mg/dL
